Here are results for 10 compounds from ChEMBL document CHEMBL1144747, “(Phenylpiperazinyl-butyl)oxindoles as selective 5-HT7 receptor antagonists” (J Med Chem, 2008).

Data set [1] can be described thus: Oral bioavailability in rat. Format: ADME, organism-based. The settings on record: in vivo.
In data set [2] the target is T1, 5-hydroxytryptamine receptor 2C (Homo sapiens, UniProt P28335).
T1 sequence (P28335 whole entry): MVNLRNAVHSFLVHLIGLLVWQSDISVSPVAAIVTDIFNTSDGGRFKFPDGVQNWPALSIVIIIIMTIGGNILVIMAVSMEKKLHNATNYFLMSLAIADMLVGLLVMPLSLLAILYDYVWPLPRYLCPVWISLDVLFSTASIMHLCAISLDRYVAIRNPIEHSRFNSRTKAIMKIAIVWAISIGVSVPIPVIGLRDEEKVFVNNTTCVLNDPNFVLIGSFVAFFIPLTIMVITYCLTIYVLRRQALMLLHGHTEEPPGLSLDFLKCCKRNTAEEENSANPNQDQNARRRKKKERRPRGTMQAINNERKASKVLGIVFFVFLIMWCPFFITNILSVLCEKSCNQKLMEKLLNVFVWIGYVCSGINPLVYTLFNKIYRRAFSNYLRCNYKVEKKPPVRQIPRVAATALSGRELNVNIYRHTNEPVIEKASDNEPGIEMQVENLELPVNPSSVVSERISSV
The data set is described as follows: Inhibition of 5HT2C receptor.

The test system of data set [3] is Rattus norvegicus. The data set is described as follows: Anxiolytic activity in ip dosed Wistar rat assessed as number of punished licks for 5 mins by conflict drinking test. It is filed as functional. The settings on record: read-out: MED. Summed up:
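Modified Vogel test in male Wistar rats, 160–180 g, water-deprived 48 h and fasted 24 h. Dosed ip 30 min before test. After a 30 s free-drinking period, 600 µA, 0.6 s shocks came through the spout every 20 licks over 5 min. Punished licks counted; minimal effective dose reported.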

For the next data set, the target named is D(2) dopamine receptor (Homo sapiens, UniProt P14416). Description: Inhibition of dopamine D2 receptor.
Data set [4] addresses T2, 5-hydroxytryptamine receptor 1A (Rattus norvegicus, UniProt P19327).
T2 sequence (P19327 whole entry): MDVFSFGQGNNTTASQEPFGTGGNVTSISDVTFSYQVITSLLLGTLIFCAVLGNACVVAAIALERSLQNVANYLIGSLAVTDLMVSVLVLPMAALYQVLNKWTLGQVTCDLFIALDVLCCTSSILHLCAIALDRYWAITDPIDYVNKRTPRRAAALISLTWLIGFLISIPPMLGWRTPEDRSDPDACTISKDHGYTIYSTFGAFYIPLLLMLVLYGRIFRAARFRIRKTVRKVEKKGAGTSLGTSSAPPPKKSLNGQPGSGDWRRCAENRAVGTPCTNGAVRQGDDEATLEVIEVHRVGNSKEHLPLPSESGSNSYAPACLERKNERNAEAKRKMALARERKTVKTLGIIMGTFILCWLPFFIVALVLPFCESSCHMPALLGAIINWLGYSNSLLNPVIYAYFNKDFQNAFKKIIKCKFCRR
The data set is described as follows: Inhibition of 5HT1A receptor in rat frontal cortex membrane. It is filed as cell membranes. In short, it runs like this: (§1)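 Rat tissue homogenized in 50 mM Tris-HCl pH 7.7, washed by repeated 40000g spins with a 10 min 37 °C incubation. Buffer: Tris-HCl, 6.66 mM CaCl2, 16.66 µM pargyline, 0.166% ascorbate. Labelled with 1.5 nM [3H]8-OH-DPAT, 45 min at 25 °C; nonspecific with 10 µM 5-HT. GF/B filtration, then scintillation counting; percent inhibition.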

Data set [5] concerns the target T3, 5-hydroxytryptamine receptor 7 (Homo sapiens, UniProt P34969). Description: Antagonist activity at human 5HT7A receptor expressed in CHO cells assessed as inhibition of […]-induced cAMP elevation at 10 nM administered before […] challenge. Further details: scale not given: the % may be the effect or the level left. Format: functional, cell-based. In short, it runs like this:
(§2)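 CHO cells stably expressing human 5-HT7A, cultured in F12:DMEM with 5% FCS, seeded 24 h ahead. Compounds from 1 mM DMSO stock (final DMSO 0.1%) preincubated 10 min, then 20 min with 10 nM 5-CT at 37 °C. Cells lysed, cAMP by EIA, normalized to BCA protein. The 5-CT-induced level is taken as 100%; six independent experiments.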

In data set [6] the target is T4, 5-hydroxytryptamine receptor 1A (Rattus norvegicus) (UniProt P19327).
T4 sequence (whole entry): T2 sequence (P19327 whole entry)
Description: Displacement of [3H]8-OH-DPAT from 5HT1A receptor in rat frontal cortex membrane at 0.1 uM. Format: cell membranes. In short, it runs like this: as §1
For orientation: Loss of bound radioactivity is the signal in a displacement assay; it reports binding, not function.

For data set [7], the target named is T3, 5-hydroxytryptamine receptor 7. The data set is described as follows: Displacement of [3H]LSD from human recombinant 5HT7 receptor expressed in CHO cells. It is filed as cell-based. To be noted: read-out: Ki. Summed up: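 Cloned human 5-HT7 receptor from CHO cells, labelled with [3H]LSD; nonspecific binding with 25 µM clozapine. Stopped by filtration on PEI-soaked GF/C filters, then scintillation counting. Ki from two displacement curves of nine concentrations each, run in triplicate.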

Data set [8] concerns the target T5, Alpha-1A adrenergic receptor (Homo sapiens, UniProt P35348).
T5 sequence (P35348 whole entry): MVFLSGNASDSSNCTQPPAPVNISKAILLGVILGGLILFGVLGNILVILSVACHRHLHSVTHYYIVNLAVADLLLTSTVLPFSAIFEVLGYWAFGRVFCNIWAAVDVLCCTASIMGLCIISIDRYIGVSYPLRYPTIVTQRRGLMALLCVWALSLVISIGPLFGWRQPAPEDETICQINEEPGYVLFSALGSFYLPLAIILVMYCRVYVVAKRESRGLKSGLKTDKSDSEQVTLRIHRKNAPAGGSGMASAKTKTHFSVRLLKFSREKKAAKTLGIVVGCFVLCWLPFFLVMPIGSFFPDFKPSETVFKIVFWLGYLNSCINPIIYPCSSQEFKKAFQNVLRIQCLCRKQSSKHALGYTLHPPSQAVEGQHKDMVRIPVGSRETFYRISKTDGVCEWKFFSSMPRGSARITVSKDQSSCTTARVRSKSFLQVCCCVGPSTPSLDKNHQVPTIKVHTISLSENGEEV
Description: Inhibition of adrenergic alpha-1 receptor.

For data set [9], the target named is 5-hydroxytryptamine receptor 6 (Homo sapiens, UniProt P50406). Description: Inhibition of 5HT6 receptor.
For the next data set, the target named is D(1A) dopamine receptor (Homo sapiens, UniProt P21728). Description: Inhibition of dopamine D1 receptor.
In data set [10] the target is T4, 5-hydroxytryptamine receptor 1A (Rattus norvegicus). Description: Displacement of [3H]8-OH-DPAT from 5HT1A receptor in rat frontal cortex membrane at 10 nM. It is filed as cell membranes. In short, it runs like this:
as §1

For data set [11], the target named is T3, 5-hydroxytryptamine receptor 7. The data set is described as follows: Antagonist activity at human 5HT7A receptor expressed in CHO cells assessed as inhibition of […]-induced cAMP elevation at 1 uM. Format: functional, cell-based. More on the design: scale not given: the % may be the effect or the level left. Summed up:
as §2

For data set [12], the target named is 5-hydroxytryptamine receptor 2A (Homo sapiens, UniProt P28223). Description: Inhibition of 5HT2A receptor.
The next data set relates to Mus musculus. Description: Anxiolytic activity in ip dosed NMRI mouse assessed as behavioral activity for 5 mins by light dark assay. Format: functional. The settings on record: read-out: MED. Summed up:
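Male NMRI mice, 25–33 g, kept in a dark room and dosed ip 30 min before test, then placed in the centre of the lit area. Over 5 min, time in each area, transitions, and horizontal and vertical activity were recorded. Minimal effective dose by one-way ANOVA with Duncan's test.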

The species entered for data set [13] is Rattus norvegicus. Description: Metabolic stability in rat. It is filed as ADME, organism-based. The settings on record: in vitro.

D(1A) dopamine receptor, sequence (P21728 whole entry): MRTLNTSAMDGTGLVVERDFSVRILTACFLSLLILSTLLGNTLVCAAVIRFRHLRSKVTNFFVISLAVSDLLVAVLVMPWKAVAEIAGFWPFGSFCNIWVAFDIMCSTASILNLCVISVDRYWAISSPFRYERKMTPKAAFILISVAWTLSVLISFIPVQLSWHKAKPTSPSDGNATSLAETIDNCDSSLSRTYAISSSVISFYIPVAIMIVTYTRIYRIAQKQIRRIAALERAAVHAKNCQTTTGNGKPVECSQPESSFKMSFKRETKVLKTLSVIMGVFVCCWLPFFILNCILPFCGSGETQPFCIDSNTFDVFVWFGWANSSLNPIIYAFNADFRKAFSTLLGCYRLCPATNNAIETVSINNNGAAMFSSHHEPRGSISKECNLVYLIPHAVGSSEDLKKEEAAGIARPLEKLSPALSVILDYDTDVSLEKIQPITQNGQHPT
D(2) dopamine receptor, sequence (P14416 whole entry): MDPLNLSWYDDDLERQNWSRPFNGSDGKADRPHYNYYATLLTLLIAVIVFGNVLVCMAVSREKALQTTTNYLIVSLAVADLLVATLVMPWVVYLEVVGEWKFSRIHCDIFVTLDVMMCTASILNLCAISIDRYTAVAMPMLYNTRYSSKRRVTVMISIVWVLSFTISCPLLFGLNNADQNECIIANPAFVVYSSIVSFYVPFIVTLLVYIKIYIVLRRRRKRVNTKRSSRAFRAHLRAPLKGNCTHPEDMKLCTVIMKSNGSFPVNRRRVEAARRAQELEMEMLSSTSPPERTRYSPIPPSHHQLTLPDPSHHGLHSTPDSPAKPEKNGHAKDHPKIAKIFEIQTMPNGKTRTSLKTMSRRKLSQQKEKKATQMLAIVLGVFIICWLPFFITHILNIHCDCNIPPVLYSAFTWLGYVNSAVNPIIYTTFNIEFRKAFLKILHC
5-hydroxytryptamine receptor 6, sequence (P50406 whole entry): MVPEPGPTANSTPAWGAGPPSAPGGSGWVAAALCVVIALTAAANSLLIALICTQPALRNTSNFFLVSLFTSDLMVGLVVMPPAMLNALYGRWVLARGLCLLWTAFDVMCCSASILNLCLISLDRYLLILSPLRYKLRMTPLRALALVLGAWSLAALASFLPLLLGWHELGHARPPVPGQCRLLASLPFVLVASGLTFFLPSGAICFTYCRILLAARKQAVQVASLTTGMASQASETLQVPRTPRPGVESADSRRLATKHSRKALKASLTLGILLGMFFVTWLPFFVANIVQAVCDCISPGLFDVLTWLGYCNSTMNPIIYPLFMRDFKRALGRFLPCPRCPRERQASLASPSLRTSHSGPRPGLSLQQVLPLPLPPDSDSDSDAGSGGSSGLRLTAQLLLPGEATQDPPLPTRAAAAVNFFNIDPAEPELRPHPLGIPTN
T3 sequence (P34969 whole entry): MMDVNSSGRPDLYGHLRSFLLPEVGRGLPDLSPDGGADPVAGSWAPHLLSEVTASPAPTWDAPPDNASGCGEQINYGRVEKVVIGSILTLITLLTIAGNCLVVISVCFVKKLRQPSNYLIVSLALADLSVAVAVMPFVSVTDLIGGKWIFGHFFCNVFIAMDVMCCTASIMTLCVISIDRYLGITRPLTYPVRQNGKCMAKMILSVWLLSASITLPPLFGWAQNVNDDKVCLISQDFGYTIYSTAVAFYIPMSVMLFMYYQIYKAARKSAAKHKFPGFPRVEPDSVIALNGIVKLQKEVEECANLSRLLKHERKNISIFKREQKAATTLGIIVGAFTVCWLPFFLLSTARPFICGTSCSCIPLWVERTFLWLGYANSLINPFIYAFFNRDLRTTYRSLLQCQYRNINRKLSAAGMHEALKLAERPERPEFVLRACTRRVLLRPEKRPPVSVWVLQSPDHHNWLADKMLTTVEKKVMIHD
5-hydroxytryptamine receptor 2A, sequence (P28223 whole entry): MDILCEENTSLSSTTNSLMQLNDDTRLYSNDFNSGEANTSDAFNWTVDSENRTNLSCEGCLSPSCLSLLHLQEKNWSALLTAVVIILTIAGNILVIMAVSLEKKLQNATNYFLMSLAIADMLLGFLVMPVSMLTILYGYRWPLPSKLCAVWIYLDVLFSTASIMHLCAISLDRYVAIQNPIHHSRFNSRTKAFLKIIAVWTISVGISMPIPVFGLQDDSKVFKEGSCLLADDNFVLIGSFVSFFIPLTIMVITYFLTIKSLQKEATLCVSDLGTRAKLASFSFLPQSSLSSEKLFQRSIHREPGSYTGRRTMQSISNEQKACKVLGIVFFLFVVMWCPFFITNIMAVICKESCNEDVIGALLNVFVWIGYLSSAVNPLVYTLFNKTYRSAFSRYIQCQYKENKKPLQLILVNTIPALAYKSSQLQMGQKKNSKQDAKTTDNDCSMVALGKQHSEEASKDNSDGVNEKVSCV

For orientation: bioavailability means dose-corrected exposure relative to a reference, in per cent. For `O=C1Nc2ccc(Cl)c3c2C1(CCCCN1CC=C(c2ccc(Cl)cc2)CC1)CCC3` (configuration not stated), the bioavailability in data set [1] is 18%.
Broadly, the Ki is the equilibrium dissociation constant of an inhibitor or competing ligand from its target. In the case of `O=C1Nc2ccc(F)cc2C1CCCCN1CCN(c2ccccc2)CC1` (configuration not stated), the Ki in [2] turned out to be 1.5 µM; at D(2) dopamine receptor it was 0.33 µM; in data set [4], 0.15 µM; in [7], 0.044 µM; in data set [8], 0.02 µM; in [9] it was 1.8 µM. Besides, the values for the Ki (on D(1A) dopamine receptor; in [12]) were 1.9 µM and 0.055 µM, respectively. Besides, the minimal effective dose with Rattus norvegicus [3] was less than 10 mg/kg. Also, the Activity in [5] was 40%; in [6] it was 33%; in data set [10] it was 5%; in data set [11], greater than 95%.
For `CCC1(CCCCN2CCN(c3ccc(Cl)cc3)CC2)C(=O)Nc2c(Cl)cc(Cl)cc21` (configuration not stated), the minimal effective dose is less than 5 mg/kg with Rattus norvegicus [3] and less than 1 mg/kg with Mus musculus. In addition, the Activity in data set [6] was found to be 5%. The Ki in data set [7] is 0.0101 µM. This compound yielded a Stability in the data set listed under Rattus norvegicus [13] of 76%.
Regarding `O=C1Nc2ccc(F)cc2C1CCCCN1CCN(c2ccc(F)cc2)CC1` (configuration not stated), the minimal effective dose with Rattus norvegicus [3] was greater than 10 mg/kg. The Activity in data set [6] was found to be 6%. Further, the inhibition constant Ki in data set [7] is 0.0034 µM. In the data set filed under Rattus norvegicus [13], the Stability is 40%.
In the case of `CCC1(CCCCN2CCN(c3ccc(Cl)cc3)CC2)C(=O)Nc2cc(F)ccc21` (configuration not stated), the Ki in data set [2] was 0.358 µM; on D(2) dopamine receptor it was 0.95 µM; in data set [4], 1.61 µM; in data set [7], 0.00079 µM; in [8], 0.0713 µM; in data set [9], 0.187 µM. The Ki at D(1A) dopamine receptor stood at 3.36 µM; in data set [12], 0.0194 µM. In addition, the minimal effective dose in the data set on Rattus norvegicus [3] is greater than 20 mg/kg; in the data set on Mus musculus, greater than 10 mg/kg. In addition, the values for the Activity in [6], in data set [10] and in data set [11] were 9%, 0% and greater than 95%, respectively.
Regarding `O=C1Nc2ccccc2C1CCCCN1CCN(c2ccc(Cl)cc2)CC1` (configuration not stated), the inhibitory constant (Ki) in data set [2] stood at 0.69 µM; on D(2) dopamine receptor it was 0.96 µM; in data set [4], 1.8 µM; in data set [7], 0.007 µM; in [8], 0.042 µM; in data set [9], 0.58 µM. Also, the Ki at D(1A) dopamine receptor is 2.4 µM; in data set [12], 0.0175 µM. The minimal effective dose in the data set with Rattus norvegicus [3] is less than 2.5 mg/kg; in the data set with Mus musculus it was less than 1 mg/kg. The Activity was 80% in [5], 10% in data set [6] and greater than 95% in data set [11].
In the case of `CCC1(CCCCN2CCN(c3cccc(Cl)c3)CC2)C(=O)Nc2ccccc21` (configuration not stated), the minimal effective dose in the data set on Rattus norvegicus [3] was greater than 20 mg/kg; with Mus musculus it was greater than 10 mg/kg. Moreover, the Activity in [5] is 40%; in [6], 42%; in data set [10] it was 11%; in data set [11], greater than 95%. Further, the Ki in [7] was 0.00041 µM. In the data set listed under Rattus norvegicus [13], this compound showed a Stability of 4%.
Consider `CCC1(CCCCCN2CCN(c3cccc(Cl)c3)CC2)C(=O)Nc2ccccc21` (configuration not stated), for which the minimal effective dose with Rattus norvegicus [3] and with Mus musculus was greater than 10 mg/kg throughout. Also, the Activity in data set [5] was 20%; in data set [6], 43%; in [10] it was 12%; in data set [11] it was greater than 95%. In addition, in data set [7], the Ki came to 0.00145 µM.
`CCC1(CCCCN2CCN(c3ccc(Cl)cc3)CC2)C(=O)Nc2ccccc21` (configuration not stated): the values for the minimal effective dose with Rattus norvegicus [3] and in the data set with Mus musculus were 10 mg/kg and greater than 10 mg/kg, respectively. The Activity worked out at 11% in data set [6] and 2% in data set [10]. In data set [7], the Ki is 0.00038 µM. Further, the Stability in the data set listed under Rattus norvegicus [13] is listed as 9%.
As for `O=C1Nc2ccccc2C1CCCCN1CCN(c2cccc(Cl)c2)CC1` (configuration not stated), the figures for the minimal effective dose in the data set with Rattus norvegicus [3] and in the data set with Mus musculus were less than 5 mg/kg and greater than 10 mg/kg, respectively. Also, the Activity was 80% in data set [5], 40% in data set [6], 9% in data set [10] and greater than 95% in data set [11]. The Ki in data set [7] amounted to 0.00049 µM.
